According to PubChem BioAssay AID743257 (The Scripps Research Institute Molecular Screening Center, 2014):
The campaign covered roughly 2,900 compounds. About 1,900 (66%) were called active. So high a share suggests a set chosen from earlier hits. These entries were drawn from the full list. A number with no mark means an inactive call.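 How the source made its calls: active means mean inhibition across replicates above the hit cutoff set in the primary screen (cut at about 8.5% in these data); inactive means the rest.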

Target: Disintegrin and metalloproteinase domain-containing protein 17 (Homo sapiens) (UniProt P78536)
Assay: inhibition of human ADAM17 protease activity – biochemical, QFRET peptide cleavage, confirmation (AID 743257);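 further: 0% = DMSO wells and 100% = marimastat wells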
Details: recombinant ADAM17, EDANS/DABCYL QFRET peptide cleavage; at 6.95 µM; active compounds read high
In short: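 test system = ADAM17 protease | dosing = 6.95 µM compound, single dose | timing = 30 min preincubation, 3 h reaction | measured by = fluorescence at ex 359 nm, em 460 nm | measure = percent inhibition | benchmarks = DMSO and marimastat controls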

Sequence of Disintegrin and metalloproteinase domain-containing protein 17 (Homo sapiens) (P78536 215-824 limits assumed): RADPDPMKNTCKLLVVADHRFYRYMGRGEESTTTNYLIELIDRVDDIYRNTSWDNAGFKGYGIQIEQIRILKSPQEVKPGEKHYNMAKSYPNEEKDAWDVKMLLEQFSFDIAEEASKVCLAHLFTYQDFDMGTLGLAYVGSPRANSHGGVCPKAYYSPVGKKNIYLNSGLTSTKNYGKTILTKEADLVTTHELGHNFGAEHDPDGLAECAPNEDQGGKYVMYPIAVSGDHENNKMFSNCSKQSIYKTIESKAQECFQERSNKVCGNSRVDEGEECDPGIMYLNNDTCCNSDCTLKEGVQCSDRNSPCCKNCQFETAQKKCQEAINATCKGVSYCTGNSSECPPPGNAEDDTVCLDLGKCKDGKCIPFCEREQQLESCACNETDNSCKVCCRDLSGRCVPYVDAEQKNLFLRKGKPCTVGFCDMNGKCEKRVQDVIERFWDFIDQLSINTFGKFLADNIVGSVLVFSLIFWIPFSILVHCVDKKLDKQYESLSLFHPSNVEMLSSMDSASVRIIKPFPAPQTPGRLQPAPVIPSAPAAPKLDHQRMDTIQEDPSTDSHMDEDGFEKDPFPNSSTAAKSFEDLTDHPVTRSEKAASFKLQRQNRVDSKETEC

Row | Structure (SMILES) | inhibition
1 | COC(=O)C1=C(c2ccc(-c3ccccc3)c(F)c2)C[C@@H]2CC[C@H]1N2C(=O)NCc1ccc(F)cc1 | 7.03%
2 | CCOC(=O)CC(SP1(=S)OCC2(CCCCO2)C(C2CCCCO2)O1)C(=O)OCC (configuration not stated) | 24.1% (active)
